Data set [1] relates to Mus musculus. In words: Anti-seizure activity against 124dB loud auditory stimulus induced Fmr1 knockout FVB.129P2-Fmr1tm1Cgr/J mouse model of audiogenic seizure assessed as decrease in sound-induced wild running at 10 mg/kg,sc for 8 hrs followed by audiogenic seizure induction by audiogenic seizure assay (Rvb=100%). In kind it is functional. Details: scale not given: the % may be the effect or the level left. The gist of the method:
(§1)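 Adult male mice (10–17 wk). Single s.c. dose (0, 10, 20 or 30 mg/kg) in 20% (wt/vol) hydroxypropyl-β-cyclodextrin vehicle; AGS induced 8 h later. Mouse acclimated 2 min in a clear acrylic two-chamber box, then exposed to a 124 dB sound. Scored as percentage of animals showing each sequential phase (wild running, seizure, death by respiratory arrest); χ2 test against vehicle.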

Data set [2] can be described thus: Toxicity in Fmr1 knockout FVB.129P2-Fmr1tm1Cgr/J mouse assessed as body weight change at 20 mg/kg,sc for 21 days. The settings on record: in vivo, 504 h, time 21 day. In kind it is organism-based.
A short description of data set [3]: Drug concentration in FVB.129P2 mouse brain at 20 mg/kg,sc and measured after 1 hrs by LC-MS/MS analysis. It counts as ADME, organism-based. The settings on record: read-out: Ct. In outline: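 WT FVB.129P2 mice got one s.c. injection of 20 mg/kg (2 mg/mL in 20% hydroxypropyl-β-cyclodextrin). Blood and forebrain were collected at time points from 15 min to 24 h. Forebrain was weighed, snap-frozen and homogenized in 2 volumes of cold PBS. Drug quantified by LC-MS/MS. n = 2–3, mean ± SEM.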

The subject of data set [4] is Mus musculus. Description: Protective activity in FVB.129P2-Pde6b+ Tyr c-ch/AntJ wild type mouse assessed as decrease in counterclockwise revolutions at 20 mg/kg, sc for 5 days by open field assay. It counts as functional, organism-based. The settings on record: time 5.0 day. The gist of the method: (§2)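 Adult male WT and Fmr1 KO mice dosed s.c. at 20 mg/kg or vehicle for 5 d; tested 4–5.5 h after dosing. Single mouse in a novel open field for 30 min, tracked by infrared sensors in 1-min bins; bar-graph values averaged over minutes 18–30. Mice beyond 2 SD in total distance, or immobile for 5 consecutive minutes, were excluded.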

Data set [5] concerns Mus musculus. Description: Protective activity in Fmr1 knockout FVB.129P2-Fmr1tm1Cgr/J mouse model of Fragile X syndrome assessed as decrease in time spent in moving at 20 mg/kg, sc for 5 days and measured for 30 mins by open field assay. In kind it is functional, organism-based. The settings on record: time 5.0 day. In outline: as §2
Data set [6] has as its system Mus musculus. In words: Protective activity in Fmr1 knockout FVB.129P2-Fmr1tm1Cgr/J mouse model of Fragile X syndrome assessed as decrease in counterclockwise revolutions at 20 mg/kg, sc for 5 days by open field assay. It counts as functional, organism-based. The settings on record: time 5.0 day. The gist of the method: as §2
In data set [7] the test system is Mus musculus. Description: Protective activity in Fmr1 knockout FVB.129P2-Fmr1tm1Cgr/J mouse assessed as decrease in apical dendritic spine density in layer II/III pyramidal neurons segment 2 at 20 mg/kg, sc and measured after 8 hrs by Golgi-Cox technique analysis. In kind it is functional, organism-based. The gist of the method:
(§3)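 Adult male WT and Fmr1 KO FVB mice given 20 mg/kg s.c. or vehicle; brains collected 8 h later and Golgi stained. Apical dendrites of layer II/III pyramidal neurons in temporal cortex, originating 50–100 µm from the soma, were divided into ten 10-µm segments and spines counted. 40–60 neurons from 4–6 mice per group; one-way ANOVA.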

For data set [8], the system named is Mus musculus. Description: Anti-seizure activity against 124dB loud auditory stimulus induced Fmr1 knockout FVB.129P2-Fmr1tm1Cgr/J mouse model of audiogenic seizure assessed as decrease in sound-induced seizure at 10 mg/kg,sc for 8 hrs followed by audiogenic seizure induction by audiogenic seizure assay (Rvb=100%). It counts as functional. Set-up: scale not given: the % may be the effect or the level left. In outline:
as §1

The subject of data set [9] is Mus musculus. In words: Protective activity in Fmr1 knockout FVB.129P2-Fmr1tm1Cgr/J mouse model of Fragile X syndrome assessed as decrease in stereotypy count at 20 mg/kg, sc for 5 days by open field assay. The settings on record: time 5.0 day. It counts as functional, organism-based. The gist of the method:
as §2

Data set [10] relates to Mus musculus. In words: Anti-seizure activity against 124dB loud auditory stimulus induced Fmr1 knockout FVB.129P2-Fmr1tm1Cgr/J mouse model of audiogenic seizure assessed as decrease in sound-induced wild running at 10 mg/kg,sc for 5 days followed by audiogenic seizure induction after 8 hrs post-treatment by audiogenic seizure assay (Rvb=100%). In kind it is functional. Details: scale not given: the % may be the effect or the level left. The settings on record: time 5 day. The gist of the method:
(§4)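 Adult male Fmr1 KO mice given 10 or 20 mg/kg s.c. daily for 5 d in 20% hydroxypropyl-β-cyclodextrin vehicle. AGS assay run 8 h after the final injection: 2 min acclimation in an acrylic chamber, then a 124 dB auditory stimulus. Incidence of wild running and seizure recorded; χ2 comparison with vehicle.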

The subject of data set [11] is Mus musculus. Description: Protective activity in FVB.129P2-Pde6b+ Tyr c-ch/AntJ wild type mouse assessed as decrease in stereotypy count at 20 mg/kg, sc for 5 days by open field assay. It counts as functional, organism-based. The settings on record: time 5.0 day. In outline:
as §2

Data set [12] concerns Mus musculus. In words: Protective activity in Fmr1 knockout FVB.129P2-Fmr1tm1Cgr/J mouse assessed as decrease in apical dendritic spine density in layer II/III pyramidal neurons segment 10 at 20 mg/kg, sc and measured after 8 hrs by Golgi-Cox technique analysis. It counts as functional, organism-based. In outline:
as §3

Data set [13] relates to Mus musculus. In words: Protective activity in Fmr1 knockout FVB.129P2-Fmr1tm1Cgr/J mouse model of Fragile X syndrome assessed as decrease in distance travelled at 20 mg/kg, sc for 5 days and measured during 18 to 30 mins by open field assay. The settings on record: time 5.0 day. It counts as functional, organism-based. The gist of the method: as §2
The subject of data set [14] is Mus musculus. Description: Anti-seizure activity against 124dB loud auditory stimulus induced Fmr1 knockout FVB.129P2-Fmr1tm1Cgr/J mouse model of audiogenic seizure assessed as decrease in sound-induced seizure at 20 mg/kg,sc for 5 days followed by audiogenic seizure induction after 8 hrs post-treatment by audiogenic seizure assay (Rvb=96%). In kind it is functional. Details: scale not given: the % may be the effect or the level left. The settings on record: time 5 day. The gist of the method:
as §4

Data set [15] deals with Mus musculus. Description: Anti-seizure activity against 124dB loud auditory stimulus induced Fmr1 knockout FVB.129P2-Fmr1tm1Cgr/J mouse model of audiogenic seizure assessed as decrease in sound-induced wild running at 20 mg/kg,sc for 5 days followed by audiogenic seizure induction after 8 hrs post-treatment by audiogenic seizure assay (Rvb=100%). Set-up: scale not given: the % may be the effect or the level left. In kind it is functional. The settings on record: time 5 day. In outline: as §4

In data set [16] the test system is Mus musculus. In words: Protective activity in Fmr1 knockout FVB.129P2-Fmr1tm1Cgr/J mouse assessed as decrease in apical dendritic spine density in layer II/III pyramidal neurons segment 9 at 20 mg/kg, sc and measured after 8 hrs by Golgi-Cox technique analysis. It counts as functional, organism-based. The gist of the method:
as §3

For data set [17], the system named is Mus musculus. Description: Anti-seizure activity against 124dB loud auditory stimulus induced Fmr1 knockout FVB.129P2-Fmr1tm1Cgr/J mouse model of audiogenic seizure assessed as decrease in sound-induced seizure at 20 mg/kg,sc for 8 hrs followed by audiogenic seizure induction by audiogenic seizure assay (Rvb=100%). Set-up: scale not given: the % may be the effect or the level left. In kind it is functional. In outline: as §1

The structures appear in SMILES notation. Calls of active or inactive are those of the source. The rule behind the calls is not given here.

On to `CCn1c(=O)c(-c2ccc(Cl)cc2Cl)cc2cnc(Nc3ccc(N4CCNCC4)c(F)c3)nc21`, for which the Activity in the data set with Mus musculus [1] is 80%; in [2], “Non-Toxic”; in the data set with Mus musculus [8] it was 80%; in the data set on Mus musculus [10], 75%; with Mus musculus [14], 42%; in the data set with Mus musculus [15], 54%. In addition, the Activity in the data set with Mus musculus [17] amounted to 25%. Also, the concentration at 1 h in [3] worked out at 155 ng/g. The result in the data set with Mus musculus [4], in the data set on Mus musculus [5], in the data set on Mus musculus [6], in the data set with Mus musculus [9], in the data set on Mus musculus [11] and in the data set on Mus musculus [13] was Active. The outcome in the data set with Mus musculus [7], in the data set on Mus musculus [12] and in the data set with Mus musculus [16] was inactive.

These data come from ChEMBL document CHEMBL5653614, “Rescue of fragile X syndrome phenotypes in Fmr1 KO mice by the small-molecule PAK inhibitor FRAX486” (Proc Natl Acad Sci U S A, 2013).
